For test [1], the system named is P. berghei schizonts in HC-04 cells. Put plainly: Confocal imaging of P. berghei infected HC-04 cells treated with compound. In kind it is cell-based, Plasmodium berghei. As to conditions: HC-04, 1x and 2x IC50, 48 hpi. Summed up:
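HC-04 cells were seeded at 16,000 cells/well on poly-L-lysine-coated chamber slides and pretreated 24 h with test compound, NR1D2 inhibitor or DMSO. They were then infected with P. berghei Luc sporozoites (MOI 1:1), with treatment kept to 48 hpi. Cells were fixed in 4% PFA, permeabilised with 0.1% Triton X-100 and blocked in 1% BSA. Staining: anti-UIS4 1:1000 overnight at 4 °C, anti-NR1D2 1:500, LipidTOX 1:500 and DAPI. Imaging was at 63x oil. Merozoites per schizont were counted. Two biological replicates; one-way ANOVA with Dunnett's test.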

For test [2], the system named is NR1D2. The test is described as follows: Western blot of NR1D2 protein in uninfected HC-04 cells. In kind it is cell-based, human. As to conditions: uninfected HC-04, 1x to 10x IC50, 48 hours. Summed up:
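Uninfected HC-04 cells were exposed 48 h to varying concentrations of test compound or NR1D2 inhibitor, then lysed. Protein was measured by DC assay, resolved by SDS-PAGE and transferred to nitrocellulose. Blots were blocked 1 h in 5% blocker and probed with anti-NR1D2 at 1:1000. Levels were expressed relative to beta actin.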

Test [3] has as its system lipid droplets in uninfected HC-04 cells. The test is described as follows: HCS LipidTOX lipid droplet staining in uninfected HC-04 cells. In kind it is cell-based, human.
In test [4] the test system is NR1D2 transcript. The test is described as follows: qPCR of NR1D2 transcript in treated HC-04 cells. In kind it is cell-based, human. As to conditions: HC-04, post treatment 48h. Summed up: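 HC-04 cells were treated 48 h with varying concentrations of test compound or NR1D2 inhibitor. Cells were harvested, RNA was extracted, and NR1D2 transcript was quantified by qPCR with gene-specific primers.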

The target in test [5] is P. berghei liver stages. The test is described as follows: P. berghei luciferase liver stage assay. In kind it is cell-based, Plasmodium berghei. As to conditions: IC50 used to set 1x and 2x treatment of HC-04 cells.
The subject of test [6] is P. berghei infected HepG2 cells. The test is described as follows: Cell Painting morphological profile compared with landmark compound set. In kind it is cell-based, human.
Test [7] concerns P. falciparum asexual blood stages. As to conditions: cited from earlier work.
Test [8] concerns P. berghei in NR1D2 knockdown lines. Put plainly: Parasite development IC50 shift in NR1D2 shRNA knockdown cells. In kind it is cell-based, Plasmodium berghei. As to conditions: stable shRNA knockdown, luciferase after 48 hours.

`CN1CCN(Cc2cc(CNC3(c4ccccc4F)CCCC3)ccc2O)CC1` [ARN5187, reference compound]: the “number of merozoites per schizont relative to DMSO” value in test [1] is “lower number of merozoites per schizont”. Also, the “NR1D2 protein expression level (western blot)” value (“NR1D2 protein expression level” below) in test [2] is reported as “no changes in protein expression levels”.

On to `CC1(C)c2nc(-c3ccc(F)cc3)c(Nc3ccc(Cl)cc3)n2CCN1C(=O)CN` [GNF179], for which the “HCS lipid tox staining intensities” value in test [3] is “did not observe any significant changes”.

Broadly, the IC50 is the midpoint of a concentration-inhibition curve. Consider `Cc1cc(C(=O)Oc2ccccc2C(N)=O)c(C)n1Cc1ccco1` [MMV1088447], for which, in test [4], the “NR1D2 RNA expression levels” value is “no significant changes”. The same compound gave an IC50 in test [5] of 1050 ± 290 nM. Also, the “morphological profile similarity / inferred host pathway” value in test [6] was “phenocopied treatment with tamoxifen, endoxifen and lichochalcone A”. The “activity against asexual blood stages” value in test [7] is on record as “little activity”. The “difference in IC50 in NR1D2 knockdown lines relative to wild type cells” value in test [8] is “did not see any differences”. In test [1], the “number of merozoites per schizont relative to DMSO” value is recorded as “significant reduction” and the “parasite size relative to DMSO controls” value is reported as “smaller”. In addition, the “NR1D2 protein expression level” value in test [2] is on record as “dose dependent reduction”.

`N#CC(C(=O)c1cc(S(=O)(=O)N2CCc3ccccc3C2)ccc1Cl)c1ccccn1` (stereo not shown) [MMV1346624]: the “NR1D2 RNA expression levels” value in test [4] was “no significant changes”. In test [5], this compound showed an IC50 of 1040 ± 730 nM. In addition, the “morphological profile similarity / inferred host pathway” value in test [6] was “phenocopied treatment with tamoxifen, endoxifen and lichochalcone A”. The “activity against asexual blood stages” value in test [7] is recorded as “little activity”. Besides, the “difference in IC50 in NR1D2 knockdown lines relative to wild type cells” value in test [8] is listed as “did not see any differences”. In test [1], the “number of merozoites per schizont relative to DMSO” value is “significant reduction” and the “parasite size relative to DMSO controls” value was “smaller”. Further, the “NR1D2 protein expression level” value in test [2] is recorded as “dose dependent reduction”.

In the case of `Cc1cccc2sc(C(=O)NCc3cccc(NS(N)(=O)=O)c3)c(Cl)c12` [MMV1452174], the “morphological profile similarity / inferred host pathway” value in test [6] is reported as “potential modulator of the host S1P pathway”. In addition, the “HCS lipid tox staining intensities” value in test [3] is “did not observe any significant changes”.

Take `O=C1C(O)=C([C@H]2CC[C@H](c3ccc(Cl)cc3)CC2)C(=O)c2ccccc21` [atovaquone]: the “HCS lipid tox staining intensities” value in test [3] is recorded as “did not observe any significant changes”.

Values taken from paper PMC10878326 (Cell chemical biology, 2023).
